Assay results taken from ChEMBL document CHEMBL1136812, “Structure-activity relationships of dimethindene derivatives as new M2-selective muscarinic receptor antagonists” (J Med Chem, 2003).

target: T1, Muscarinic acetylcholine receptor M1 (Homo sapiens, UniProt P11229); test: Binding affinity towards cloned human muscarinic acetylcholine receptor M1 stably expressed in CHO-K1 cells using [3H]N-methylscopolamine; assay type: cell-based
T1 sequence (P11229 whole entry): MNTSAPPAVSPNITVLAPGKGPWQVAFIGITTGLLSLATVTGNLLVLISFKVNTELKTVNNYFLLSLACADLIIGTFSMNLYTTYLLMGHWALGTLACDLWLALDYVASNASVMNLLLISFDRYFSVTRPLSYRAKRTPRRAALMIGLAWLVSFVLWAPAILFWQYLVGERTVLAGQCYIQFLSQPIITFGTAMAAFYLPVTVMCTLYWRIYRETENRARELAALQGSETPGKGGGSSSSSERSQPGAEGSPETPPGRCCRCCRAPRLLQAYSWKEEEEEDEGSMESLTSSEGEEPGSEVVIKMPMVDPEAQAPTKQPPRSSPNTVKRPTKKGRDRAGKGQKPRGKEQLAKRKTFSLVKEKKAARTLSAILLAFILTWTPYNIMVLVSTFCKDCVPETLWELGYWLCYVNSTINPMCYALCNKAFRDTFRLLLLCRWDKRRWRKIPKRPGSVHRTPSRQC

Compound | Ki [nM]
CC(C1=C(CCN(C)C(C)C)Cc2ccccc21)c1ccccn1 (stereo not given) | 871
C[C@H](C1=C(CCN(C)C)Cc2ccccc21)c1ccccn1 [(S)-(+)-DIMETHINDENE] | 1860
CC(C1=C(CCN(C)CCF)Cc2ccccc21)c1ccccn1 (stereo not given) | 603
CN(C)CCOC(=O)C1=C(Cc2ccccn2)c2ccccc2C1 | 5370
CC(C1=C(CCN(C(C)C)C(C)C)Cc2ccccc21)c1ccccn1 (stereo in doubt; (-)-19) | 1550
CN(C)CCC1=C(Cc2ccccn2)c2ccccc2C1 | 1580
CN(C)CCC1=C(Cc2cccnc2)c2ccccc2C1 | 3720
CCN(CC)CCC1=C(C(C)c2ccccn2)c2ccccc2C1 (stereo not given) | 447
CC(C1=C(CN(C)C(C)C)Cc2ccccc21)c1ccccn1 (stereo not given) | 229
CN(C)CCNC(=O)C1=C(Cc2ccccn2)c2ccccc2C1 | 16200

Further molecules by falling Ki, results first:

Ki [nM] | Compound
53700 | CN(C)CCNC(=O)C1=C(Cc2ccncc2)c2ccccc2C1
4270 | CN(C)CCC1=C(Cc2ccncc2)c2ccccc2C1
871 | CSc1ccc2c(c1)C(C(C)c1ccccn1)=C(CCN(C)C)C2 (stereo not given)
741 | CC(C1=C(CCN(C(C)C)C(C)C)Cc2ccccc21)c1ccccn1 (stereo in doubt; 19)
347 | CC(C1=C(CCN(C)C)Cc2ccc(Cl)cc21)c1ccccn1 (stereo not given)
331 | CC(C1=C(CCN(C)C)Cc2ccc(F)cc21)c1ccccn1 (stereo not given)
191 | C[C@@H](C1=C(CCN(C)C)Cc2ccccc21)c1ccccn1
34.7 | CC(C1=C(CN(C)C)Cc2ccccc21)c1ccccn1 (stereo not given)

target: Muscarinic acetylcholine receptor M3 (Homo sapiens, UniProt P20309); test: Binding affinity towards cloned human muscarinic acetylcholine receptor M3 stably expressed in CHO-K1 cells using [3H]N-methylscopolamine; assay type: cell-based
Sequence (P20309 whole entry): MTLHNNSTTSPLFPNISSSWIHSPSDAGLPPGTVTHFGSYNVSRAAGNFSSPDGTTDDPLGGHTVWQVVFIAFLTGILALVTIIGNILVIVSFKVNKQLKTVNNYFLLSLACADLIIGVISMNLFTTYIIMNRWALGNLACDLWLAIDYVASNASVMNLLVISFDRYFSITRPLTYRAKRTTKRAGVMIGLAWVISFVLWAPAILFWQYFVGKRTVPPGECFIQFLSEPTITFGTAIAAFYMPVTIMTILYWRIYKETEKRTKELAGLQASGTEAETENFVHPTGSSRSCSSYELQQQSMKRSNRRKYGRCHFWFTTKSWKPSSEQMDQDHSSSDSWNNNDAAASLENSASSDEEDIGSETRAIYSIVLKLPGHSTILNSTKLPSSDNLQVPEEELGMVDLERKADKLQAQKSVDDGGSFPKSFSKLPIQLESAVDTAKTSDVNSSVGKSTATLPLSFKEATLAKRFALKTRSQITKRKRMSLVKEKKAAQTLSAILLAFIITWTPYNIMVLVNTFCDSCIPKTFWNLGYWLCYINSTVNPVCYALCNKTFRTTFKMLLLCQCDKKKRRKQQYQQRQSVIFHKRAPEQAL

Compound | Ki [nM]
CC(C1=C(CCN(C)C(C)C)Cc2ccccc21)c1ccccn1 (stereo not given) | 1820
C[C@H](C1=C(CCN(C)C)Cc2ccccc21)c1ccccn1 [(S)-(+)-DIMETHINDENE] | 3390
CC(C1=C(CCN(C)CCF)Cc2ccccc21)c1ccccn1 (stereo not given) | 708
CN(C)CCOC(=O)C1=C(Cc2ccccn2)c2ccccc2C1 | 8910
CC(C1=C(CCN(C(C)C)C(C)C)Cc2ccccc21)c1ccccn1 (stereo in doubt; (-)-19) | 4070
CN(C)CCC1=C(Cc2ccccn2)c2ccccc2C1 | 1550
CN(C)CCC1=C(Cc2cccnc2)c2ccccc2C1 | 8130
CCN(CC)CCC1=C(C(C)c2ccccn2)c2ccccc2C1 (stereo not given) | 955
CC(C1=C(CN(C)C(C)C)Cc2ccccc21)c1ccccn1 (stereo not given) | 741
CN(C)CCNC(=O)C1=C(Cc2ccccn2)c2ccccc2C1 | 24000

Results, then the molecule that gave them:

Ki [nM] | Compound
135000 | CN(C)CCNC(=O)C1=C(Cc2ccncc2)c2ccccc2C1
11700 | CN(C)CCC1=C(Cc2ccncc2)c2ccccc2C1
1050 | CSc1ccc2c(c1)C(C(C)c1ccccn1)=C(CCN(C)C)C2 (stereo not given)
2240 | CC(C1=C(CCN(C(C)C)C(C)C)Cc2ccccc21)c1ccccn1 (stereo in doubt; 19)
501 | CC(C1=C(CCN(C)C)Cc2ccc(Cl)cc21)c1ccccn1 (stereo not given)
263 | CC(C1=C(CCN(C)C)Cc2ccc(F)cc21)c1ccccn1 (stereo not given)
138 | C[C@@H](C1=C(CCN(C)C)Cc2ccccc21)c1ccccn1
31.6 | CC(C1=C(CN(C)C)Cc2ccccc21)c1ccccn1 (stereo not given)

target: T2, Muscarinic acetylcholine receptor M5 (Homo sapiens, UniProt P08912); test: Binding affinity towards cloned human muscarinic acetylcholine receptor M5 stably expressed in CHO-K1 cells using [3H]N-methylscopolamine; assay type: cell-based
T2 sequence (P08912 whole entry): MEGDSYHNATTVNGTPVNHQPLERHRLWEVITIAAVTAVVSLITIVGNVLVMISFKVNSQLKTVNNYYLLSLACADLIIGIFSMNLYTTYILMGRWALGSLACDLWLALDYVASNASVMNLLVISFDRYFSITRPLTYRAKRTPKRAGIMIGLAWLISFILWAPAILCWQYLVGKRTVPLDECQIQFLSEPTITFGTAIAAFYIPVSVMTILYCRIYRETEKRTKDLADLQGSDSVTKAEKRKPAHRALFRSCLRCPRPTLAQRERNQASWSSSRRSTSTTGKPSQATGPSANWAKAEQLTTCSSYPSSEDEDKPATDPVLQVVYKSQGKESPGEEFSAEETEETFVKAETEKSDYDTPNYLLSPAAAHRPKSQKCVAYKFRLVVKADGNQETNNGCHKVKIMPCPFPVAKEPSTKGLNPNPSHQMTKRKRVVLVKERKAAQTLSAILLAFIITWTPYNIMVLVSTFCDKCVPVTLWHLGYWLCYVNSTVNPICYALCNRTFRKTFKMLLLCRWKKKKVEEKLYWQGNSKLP

Compound | Ki [nM]
CC(C1=C(CCN(C)C(C)C)Cc2ccccc21)c1ccccn1 (stereo not given) | 2190
C[C@H](C1=C(CCN(C)C)Cc2ccccc21)c1ccccn1 [(S)-(+)-DIMETHINDENE] | 2690
CC(C1=C(CCN(C)CCF)Cc2ccccc21)c1ccccn1 (stereo not given) | 2000
CN(C)CCOC(=O)C1=C(Cc2ccccn2)c2ccccc2C1 | 17400
CC(C1=C(CCN(C(C)C)C(C)C)Cc2ccccc21)c1ccccn1 (stereo in doubt; (-)-19) | 11700
CN(C)CCC1=C(Cc2ccccn2)c2ccccc2C1 | 3630
CN(C)CCC1=C(Cc2cccnc2)c2ccccc2C1 | 7940
CCN(CC)CCC1=C(C(C)c2ccccn2)c2ccccc2C1 (stereo not given) | 2090
CC(C1=C(CN(C)C(C)C)Cc2ccccc21)c1ccccn1 (stereo not given) | 1120
CN(C)CCNC(=O)C1=C(Cc2ccccn2)c2ccccc2C1 | 45700

The next lines start with the values.

Ki [nM] | Compound
41700 | CN(C)CCNC(=O)C1=C(Cc2ccncc2)c2ccccc2C1
10200 | CN(C)CCC1=C(Cc2ccncc2)c2ccccc2C1
3240 | CSc1ccc2c(c1)C(C(C)c1ccccn1)=C(CCN(C)C)C2 (stereo not given)
2190 | CC(C1=C(CCN(C(C)C)C(C)C)Cc2ccccc21)c1ccccn1 (stereo in doubt; 19)
912 | CC(C1=C(CCN(C)C)Cc2ccc(Cl)cc21)c1ccccn1 (stereo not given)
1050 | CC(C1=C(CCN(C)C)Cc2ccc(F)cc21)c1ccccn1 (stereo not given)
759 | C[C@@H](C1=C(CCN(C)C)Cc2ccccc21)c1ccccn1
87.1 | CC(C1=C(CN(C)C)Cc2ccccc21)c1ccccn1 (stereo not given)

target: Histamine H1 receptor (Homo sapiens, UniProt P35367); test: Compound was evaluated for binding affinity towards cloned human histamine H1 receptors stably expressed in CHO-K1 cells using [3H]mepyramine; assay type: cell-based
In short: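 CHO-K1 membranes with stable human H1 receptor, 18 µg/mL final protein. […] Nonspecific binding with 0.1 mM terfenadine. Filtered and counted. Ki by Cheng-Prusoff. pKi mean ± SD, ≥3 experiments in duplicate.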

Histamine H1 receptor, sequence (P35367 whole entry): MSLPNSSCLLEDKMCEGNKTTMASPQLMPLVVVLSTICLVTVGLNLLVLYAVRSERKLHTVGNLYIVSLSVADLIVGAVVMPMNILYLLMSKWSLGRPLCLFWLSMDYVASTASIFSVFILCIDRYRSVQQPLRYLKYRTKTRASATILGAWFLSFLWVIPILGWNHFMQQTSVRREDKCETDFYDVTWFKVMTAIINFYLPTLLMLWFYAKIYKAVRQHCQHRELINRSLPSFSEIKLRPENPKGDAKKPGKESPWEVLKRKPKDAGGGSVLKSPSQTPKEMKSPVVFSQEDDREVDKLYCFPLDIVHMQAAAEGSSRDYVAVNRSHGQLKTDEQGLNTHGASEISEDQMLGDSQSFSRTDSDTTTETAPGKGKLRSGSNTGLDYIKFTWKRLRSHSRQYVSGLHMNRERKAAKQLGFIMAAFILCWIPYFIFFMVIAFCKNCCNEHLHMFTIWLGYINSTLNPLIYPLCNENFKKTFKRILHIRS

Compound | Ki [nM]
C[C@H](C1=C(CCN(C)C)Cc2ccccc21)c1ccccn1 [(S)-(+)-DIMETHINDENE] | 0.437
CC(C1=C(CCN(C)CCF)Cc2ccccc21)c1ccccn1 (stereo not given) | 7.24
CC(C1=C(CCN(C(C)C)C(C)C)Cc2ccccc21)c1ccccn1 (stereo in doubt; (-)-19) | 2450

Now from value to molecule:

Ki [nM] | Compound
69.2 | C[C@@H](C1=C(CCN(C)C)Cc2ccccc21)c1ccccn1
28.8 | CC(C1=C(CN(C)C)Cc2ccccc21)c1ccccn1 (stereo not given)

target: T3, Muscarinic acetylcholine receptor M4 (Homo sapiens, UniProt P08173); test: Binding affinity towards cloned human muscarinic acetylcholine receptor M4 stably expressed in CHO-K1 cells using [3H]N-methylscopolamine; assay type: cell-based
T3 sequence (P08173 whole entry): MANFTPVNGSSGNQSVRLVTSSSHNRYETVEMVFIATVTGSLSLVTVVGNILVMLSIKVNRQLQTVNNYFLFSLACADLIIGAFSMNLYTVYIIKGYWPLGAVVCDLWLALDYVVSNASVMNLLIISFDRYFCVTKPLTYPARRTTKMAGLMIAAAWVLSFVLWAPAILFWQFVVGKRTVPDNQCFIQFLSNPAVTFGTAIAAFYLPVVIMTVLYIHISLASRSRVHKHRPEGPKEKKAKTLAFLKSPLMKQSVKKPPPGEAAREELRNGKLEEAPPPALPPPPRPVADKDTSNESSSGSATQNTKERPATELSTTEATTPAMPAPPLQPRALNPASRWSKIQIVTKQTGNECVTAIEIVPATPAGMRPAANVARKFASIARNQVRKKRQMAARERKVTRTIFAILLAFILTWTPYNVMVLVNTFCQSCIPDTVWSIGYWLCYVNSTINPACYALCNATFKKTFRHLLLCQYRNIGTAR

Compound | Ki [nM]
CC(C1=C(CCN(C)C(C)C)Cc2ccccc21)c1ccccn1 (stereo not given) | 1000
C[C@H](C1=C(CCN(C)C)Cc2ccccc21)c1ccccn1 [(S)-(+)-DIMETHINDENE] | 3890
CC(C1=C(CCN(C)CCF)Cc2ccccc21)c1ccccn1 (stereo not given) | 437
CN(C)CCOC(=O)C1=C(Cc2ccccn2)c2ccccc2C1 | 14800
CC(C1=C(CCN(C(C)C)C(C)C)Cc2ccccc21)c1ccccn1 (stereo in doubt; (-)-19) | 1780
CN(C)CCC1=C(Cc2ccccn2)c2ccccc2C1 | 2400
CN(C)CCC1=C(Cc2cccnc2)c2ccccc2C1 | 7410
CCN(CC)CCC1=C(C(C)c2ccccn2)c2ccccc2C1 (stereo not given) | 457
CC(C1=C(CN(C)C(C)C)Cc2ccccc21)c1ccccn1 (stereo not given) | 603
CN(C)CCNC(=O)C1=C(Cc2ccccn2)c2ccccc2C1 | 26900

Results, then the molecule that gave them:

Ki [nM] | Compound
87100 | CN(C)CCNC(=O)C1=C(Cc2ccncc2)c2ccccc2C1
8320 | CN(C)CCC1=C(Cc2ccncc2)c2ccccc2C1
2000 | CSc1ccc2c(c1)C(C(C)c1ccccn1)=C(CCN(C)C)C2 (stereo not given)
741 | CC(C1=C(CCN(C(C)C)C(C)C)Cc2ccccc21)c1ccccn1 (stereo in doubt; 19)
741 | CC(C1=C(CCN(C)C)Cc2ccc(Cl)cc21)c1ccccn1 (stereo not given)
646 | CC(C1=C(CCN(C)C)Cc2ccc(F)cc21)c1ccccn1 (stereo not given)
295 | C[C@@H](C1=C(CCN(C)C)Cc2ccccc21)c1ccccn1
97.7 | CC(C1=C(CN(C)C)Cc2ccccc21)c1ccccn1 (stereo not given)

target: T4, Muscarinic acetylcholine receptor M2 (Homo sapiens, UniProt P08172); test: Binding affinity towards cloned human muscarinic acetylcholine receptor M2 stably expressed in CHO-K1 cells using [3H]N-methylscopolamine; assay type: cell-based
T4 sequence (P08172 whole entry): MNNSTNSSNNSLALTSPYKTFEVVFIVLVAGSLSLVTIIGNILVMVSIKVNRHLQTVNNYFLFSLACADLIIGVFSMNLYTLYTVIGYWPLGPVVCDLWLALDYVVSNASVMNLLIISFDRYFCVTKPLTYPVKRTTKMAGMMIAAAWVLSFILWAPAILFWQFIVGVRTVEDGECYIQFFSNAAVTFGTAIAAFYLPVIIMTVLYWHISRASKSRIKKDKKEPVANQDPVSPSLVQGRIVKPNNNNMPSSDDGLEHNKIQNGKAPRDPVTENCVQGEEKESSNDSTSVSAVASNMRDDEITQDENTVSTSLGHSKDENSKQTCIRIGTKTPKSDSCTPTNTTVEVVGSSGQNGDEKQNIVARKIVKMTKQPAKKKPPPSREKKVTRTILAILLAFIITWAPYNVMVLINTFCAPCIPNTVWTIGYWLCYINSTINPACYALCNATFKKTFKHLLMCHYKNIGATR

Compound | Ki [nM]
CC(C1=C(CCN(C)C(C)C)Cc2ccccc21)c1ccccn1 (stereo not given) | 145
C[C@H](C1=C(CCN(C)C)Cc2ccccc21)c1ccccn1 [(S)-(+)-DIMETHINDENE] | 1230
CC(C1=C(CCN(C)CCF)Cc2ccccc21)c1ccccn1 (stereo not given) | 32.4
CN(C)CCOC(=O)C1=C(Cc2ccccn2)c2ccccc2C1 | 4900
CC(C1=C(CCN(C(C)C)C(C)C)Cc2ccccc21)c1ccccn1 (stereo in doubt; (-)-19) | 42.7
CN(C)CCC1=C(Cc2ccccn2)c2ccccc2C1 | 234
CN(C)CCC1=C(Cc2cccnc2)c2ccccc2C1 | 5370
CCN(CC)CCC1=C(C(C)c2ccccn2)c2ccccc2C1 (stereo not given) | 44.7
CC(C1=C(CN(C)C(C)C)Cc2ccccc21)c1ccccn1 (stereo not given) | 51.3
CN(C)CCNC(=O)C1=C(Cc2ccccn2)c2ccccc2C1 | 14800

Results, then the molecule that gave them:

Ki [nM] | Compound
93300 | CN(C)CCNC(=O)C1=C(Cc2ccncc2)c2ccccc2C1
6760 | CN(C)CCC1=C(Cc2ccncc2)c2ccccc2C1
912 | CSc1ccc2c(c1)C(C(C)c1ccccn1)=C(CCN(C)C)C2 (stereo not given)
25.1 | CC(C1=C(CCN(C(C)C)C(C)C)Cc2ccccc21)c1ccccn1 (stereo in doubt; 19)
363 | CC(C1=C(CCN(C)C)Cc2ccc(Cl)cc21)c1ccccn1 (stereo not given)
112 | CC(C1=C(CCN(C)C)Cc2ccc(F)cc21)c1ccccn1 (stereo not given)
30.2 | C[C@@H](C1=C(CCN(C)C)Cc2ccccc21)c1ccccn1
12.3 | CC(C1=C(CN(C)C)Cc2ccccc21)c1ccccn1 (stereo not given)
